# Measured values reported in paper PMC3944102 (ACS chemical biology, 2013).
# Read-outs that look alike come from different tables or passages of the source.
# Experiments:
# [1] = biological target: T1, VopS (Vibrio parahaemolyticus serotype O3:K6, UniProt Q87P32); assay: biochemical
# [2] = system: VopS; settings: read-out: KM of VopS for ATP; cited from earlier work
# [3] = system: VopS transfected HeLa cells; assay: Cell rounding phenotype induced by VopS overexpression; type: cell-based; settings: 10 µM
# [4] = biological target: T1, VopS; assay: biochemical; settings: for inhibition at 11 µM: read-out: Primary screen inhibition; for Primary screen inhibition: LOPAC screen at 11 µM, FP read at 3 h, average of three replicates
# [5] = biological target: T1, VopS; type: biochemical
# [6] = system: VopS transfected HeLa cells; assay: Cellular protein AMPylation, Western blot; type: cell-based; settings: Western blotting, 1 and 3 at 10 µM, 4 at 5 µM, 18 h
# [7] = system: HYPE Fic E234G; assay: Gel-based secondary screen, HYPE Fic E234G with histone H3 as substrate; type: biochemical, human; settings: 10 µM compound, relative to DMSO control
# [8] = biological target: T1, VopS; assay: biochemical; type: biochemical; settings: for Labeling of Cdc42 in gel (in words): 10 µM inhibitor; for inhibition at 10 µM: read-out: Gel based % inhibition VopS; for Gel based % inhibition VopS: 10 µM compound, relative to DMSO control
# [9] = system: VopS; assay: biochemical; type: biochemical, Vibrio parahaemolyticus; settings: VopS over HYPE, from gel based % inhibition at 10 µM
# [10] = biological target: PAD4 (Homo sapiens, UniProt Q9UM07); assay: PAD4 FP-ABPP HTS counterscreen with fluorescein-conjugated F-amidine; type: biochemical
# PAD4, sequence (Q9UM07 whole entry, species assumed): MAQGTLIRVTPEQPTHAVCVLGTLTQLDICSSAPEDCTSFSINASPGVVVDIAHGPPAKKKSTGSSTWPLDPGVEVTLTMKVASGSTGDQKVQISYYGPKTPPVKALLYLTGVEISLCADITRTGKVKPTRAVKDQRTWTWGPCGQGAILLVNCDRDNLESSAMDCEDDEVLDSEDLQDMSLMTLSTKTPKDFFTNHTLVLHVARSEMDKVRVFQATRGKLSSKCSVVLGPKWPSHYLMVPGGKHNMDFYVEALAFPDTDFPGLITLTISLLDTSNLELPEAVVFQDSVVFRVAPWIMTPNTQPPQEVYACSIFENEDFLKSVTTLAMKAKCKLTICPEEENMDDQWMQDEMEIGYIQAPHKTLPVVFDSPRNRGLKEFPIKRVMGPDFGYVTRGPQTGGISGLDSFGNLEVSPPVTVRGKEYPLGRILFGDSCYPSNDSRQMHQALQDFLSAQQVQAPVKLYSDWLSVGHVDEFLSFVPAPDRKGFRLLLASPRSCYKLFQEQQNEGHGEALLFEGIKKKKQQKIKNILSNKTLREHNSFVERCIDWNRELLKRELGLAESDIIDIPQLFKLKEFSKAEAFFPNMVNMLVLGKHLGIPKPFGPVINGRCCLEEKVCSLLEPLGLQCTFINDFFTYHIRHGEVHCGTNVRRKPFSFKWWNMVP
# Outline: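 Fluorescence polarization read-out with the fluorescein-tagged probe FFA, which covalently modifies an active-site cysteine of PAD4 and gives a time-dependent rise in FP when incubated with the enzyme. Test compounds were run as concentration-response curves, and inhibition was read as reduced FP. Used as a counterscreen to flag quenchers, aggregators and other non-specific FP decreasers.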
# [11] = biological target: VopSΔ30 (Vibrio parahaemolyticus serotype O3:K6, UniProt Q87P32); assay: Differential hydrogen deuterium exchange; type: binding; settings: 10 µM VopSΔ30, 100 µM or 30 µM ligand
# [12] = read-out: CRC IC50 PAD4, PAD4 targeted FP-ABPP assay
SMILES,"IC50 ([1]; IC50(ATP), 3 h, 7 replicates, ATP out competing Fl-ATP)","IC50 ([1]; IC50, at 1, 2, and 3 h)",Km [2],Reversal of cell rounding phenotype [3],inhibition at 11 µM [4],Kii ([5]; varied substrate ATP),Mechanism of inhibition ([5]; varied substrate ATP),Kii ([5]; varied substrate Cdc42),Mechanism of inhibition ([5]; varied substrate Cdc42),Cellular protein AMPylation [6],Gel based % inhibition HYPE [7],Labeling of Cdc42 in gel (in words) [8],inhibition at 10 µM [8],Fold selective [9],IC50 [10],Primary screen inhibition [4],Gel based % inhibition VopS [8],"IC50 [10, 12]",HDX protection / binding region of VopS [11],Ki ([5]; competitive with respect to Cdc42)
"Nc1ncnc2c1ncn2[C@@H]1O[C@H](COP(=O)(O)OP(=O)(O)OP(=O)(O)O)[C@@H](O)[C@H]1O [ATP, adenosine triphosphate]",7 ± 1 µM,6.8 to 7 µM,~50 µM,–,–,–,–,–,–,–,–,–,–,–,–,–,–,–,–,–
"CC(C)(Sc1ccc(CCN(CCCCC2CCCCC2)C(=O)NC2CCCCC2)cc1)C(=O)O [Compound 1, GW7647]",–,–,–,unable to reverse the cell rounding phenotype,61%,41 ± 5 µM,Non-competitive,20 ± 1 µM,Non-competitive,decreased cellular protein AMPylation,10%,decrease in labeling,55%,6 fold,> 59 µM,–,–,–,–,–
"Nc1ncnc2c1ncn2[C@@H]1O[C@H](COP(=O)(O)OP(=O)(O)OP(=O)(O)OP(=O)(O)OC[C@H]2O[C@@H](n3cnc4c(N)ncnc43)[C@H](O)[C@@H]2O)[C@@H](O)[C@H]1O [Compound 2, Ap4A]",–,–,–,–,–,–,–,–,–,–,41%,–,–,–,–,47% ± 4,3%,> 59 µM,–,–
"CC(C)c1ccc2c(c1)c(SC(C)(C)C)c(CC(C)(C)C(=O)O)n2Cc1ccc(Cl)cc1 [Compound 3, MK886]",–,–,–,unable to reverse the cell rounding phenotype,–,50 ± 6 µM,Non-competitive,99 ± 16 µM,Non-competitive,decreased cellular protein AMPylation,4%,decrease in labeling,–,6 fold,–,41% ± 3,22%,> 59 µM,increased protection within the N-terminus of VopS (residues 59–75),–
"Clc1ccc(C(c2ccc(Cl)cc2)n2cc[n+](CC(OCc3ccc(Cl)cc3Cl)c3ccc(Cl)cc3Cl)c2)cc1 (stereo not drawn) [Compound 4, calmidazolium]",–,–,–,–,33%,26 ± 4 µM,Non-competitive,6 ± 1 µM,Competitive,did not show a significant decrease,2%,decrease in labeling,63%,32 fold,> 59 µM,–,–,–,binds to the N-terminal region of VopS (in particular residues 59–63),6 ± 1 µM
